Data on 25 compounds can be found in PubChem BioAssay AID1230 (PCMD, 2008).

Among all 210,000 compounds or so, about 220 (0.1%) were called active. The list comes from a sample in which actives are over-represented; it also holds similar structures and randomly drawn compounds. Values without a mark were called inactive.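 How the source made its calls: active means signal enhancement of 30% or more; inactive means the rest.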

Chain of E3 ubiquitin-protein ligase Mdm2 (Homo sapiens) (Q00987 whole entry, looked up, the tested form may be a part): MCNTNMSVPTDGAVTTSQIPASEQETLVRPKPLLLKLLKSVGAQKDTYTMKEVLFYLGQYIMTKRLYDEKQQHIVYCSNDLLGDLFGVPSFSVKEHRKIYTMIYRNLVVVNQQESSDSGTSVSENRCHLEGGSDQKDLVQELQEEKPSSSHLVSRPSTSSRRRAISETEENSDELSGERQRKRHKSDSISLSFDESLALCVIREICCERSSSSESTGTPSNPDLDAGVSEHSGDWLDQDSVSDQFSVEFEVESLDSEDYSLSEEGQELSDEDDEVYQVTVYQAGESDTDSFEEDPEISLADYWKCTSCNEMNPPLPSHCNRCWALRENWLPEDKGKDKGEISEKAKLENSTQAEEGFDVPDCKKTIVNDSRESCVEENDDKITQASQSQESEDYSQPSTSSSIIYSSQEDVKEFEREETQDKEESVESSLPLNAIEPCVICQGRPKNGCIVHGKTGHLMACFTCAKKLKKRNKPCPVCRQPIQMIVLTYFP

This experiment concerns the target E3 ubiquitin-protein ligase Mdm2 (Homo sapiens) (UniProt Q00987). The experiment can be described thus: MDM2-luciferase reporter signal enhancers, primary screen, MDM2 E3 ligase inhibitor project, cell-based, luminescence, 1536-well (AID 1230).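 Further: luminescence tracks abundance of the self-degrading MDM2-luciferase fusion protein.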 Particulars: cell-based MDM2 ubiquitination luciferase reporter, 2 h; at 5 µM; hits give high values; 0 = plate control, 100 = twice control, blank-subtracted. In short, it runs like this:
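Material: Stable MDM2–luciferase fusion reporter cells | Amount: 2000 cells seeded into each well | Dosing: One concentration, 5 µM, with 0.2% DMSO | Incubation: 4 h cell settling then 2 h compound exposure, 37 °C | Measured by: Luciferase luminescence | Read-out basis: % enhancement relative to plate controls after blank subtraction | Benchmarks: Control and blank well means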
For orientation: In a reporter assay the amount or activity of a reporter protein is the signal.
Regarding `NC(=O)CC(NC(=O)Cc1cccc2ccccc12)c1ccc(NCc2cc(F)ccc2F)c([N+](=O)[O-])c1` (stereo not given), the signal enhancement is 5.13%.

As to `COC(=O)N(NC(=O)C(O)(C(C)C)C(C)C)c1ccccc1`, the signal enhancement is -12.4%.

With `O=c1cc(CCl)nc2scc(-c3ccccc3)n12`, the signal enhancement is -0.33%.

As for `CC(=O)c1ccc2c(c1)OCCOCCOc1ccc(C(C)=O)cc1OCCOCCO2`, the signal enhancement was -8.95%.

In the case of `Cc1cc(Nc2ccc(N3CCOCC3)cc2)c2cccc(C)c2n1`, the signal enhancement was 5.92%.

For `COc1ccccc1NC(=O)c1cc(Cl)nc2ccccc12`, the signal enhancement is -12.4%.

Regarding `COc1cccc(C(=O)Oc2cc(C)[nH]c(=O)c2[N+](=O)[O-])c1`, the signal enhancement was -90.1%.

With `O=C(CCCOc1ccccc1)Nc1cccc(C(=O)O)c1`, the signal enhancement was -14.6%.

Consider `CCN(CCO)C(=S)Nc1cc(C(=O)OC)ccc1C(=O)OC`, for which the signal enhancement was 3.69%.

For `C/C(=N\NC(N)=S)c1ccncc1`, the signal enhancement was -0.15%.

For the compound `CC(C)CCNC(=O)C1CCC(CNc2c(N3CCC(C)CC3)c(=O)c2=O)CC1` (stereo not given), the signal enhancement is -5.11%.

As for `Cc1cccc(N2CCN(Cc3nc(C4CC4)no3)CC2)n1`, the signal enhancement is 2.81%.

`CCOC(=O)C1CCN(C(=O)Nc2ccc(C)c(Cl)c2)CC1`: the signal enhancement is -11.1%.

For the compound `CSc1sc(C(=O)NC(=O)NCc2cccnc2)c(C)c1-c1ccon1`, the signal enhancement was -12.8%.

Turning to `Cc1onc(-c2c(Cl)cccc2Cl)c1C(=O)NNC(=O)c1c(-c2c(Cl)cccc2Cl)noc1C`, the signal enhancement is -1.5%.

For `Clc1ccc(C[n+]2cc(-c3ccccc3)n3c2CCC3)cc1`, the signal enhancement was -18.4%.

On to `COc1ccc(NC(=S)Nc2ccccc2Cl)cn1`, for which the signal enhancement was -15.3%.

Consider `CS(=O)(=O)c1ccc(Cl)c(NC(=O)Nc2ccccc2)c1`, for which the signal enhancement was -9.46%.

As for `COc1ccc(OC)c(-n2c(-c3ccn[nH]3)n[nH]c2=S)c1`, the signal enhancement was -7.17%.

Turning to `COc1ccc(/C=C/C(=O)Nc2ccc(C34CC5CC(CC(O)(C5)C3)C4)cc2)cc1OC`, the signal enhancement was 45.6% (active).

Consider `O=S(=O)(Nc1ccc(OC(F)(F)F)cc1)c1cccc2nonc12`, for which the signal enhancement is 7.33%.

As for `C/C(=N/Nc1nc(-c2ccccc2)c(CC(=O)O)s1)c1ccccc1`, the signal enhancement is -20.1%.

With `c1csc(-c2nnc(COc3ncnc4sccc34)o2)c1`, the signal enhancement is -10.9%.

Consider `O=C(Nc1ccc(F)cc1)c1cc2c(s1)CCCC2`, for which the signal enhancement was -16.8%.

As for `O=c1[nH]n(-c2cccc(Cl)c2)c2ncccc12`, the signal enhancement was -4.4%.
